Measured values published in ChEMBL document CHEMBL1165965, “Synthesis and structure-activity relationships of 1,2,3,4-tetrahydropyrido[2,3-b]pyrazines as potent and selective inhibitors of the anaplastic lymphoma kinase” (Bioorg Med Chem, 2010).

Legend:
[1] = biological target: T1, Dual specificity mitogen-activated protein kinase kinase 4 (Homo sapiens) (UniProt P45985); test: Inhibition of MEK4 at 1 uM
T1 sequence (whole entry): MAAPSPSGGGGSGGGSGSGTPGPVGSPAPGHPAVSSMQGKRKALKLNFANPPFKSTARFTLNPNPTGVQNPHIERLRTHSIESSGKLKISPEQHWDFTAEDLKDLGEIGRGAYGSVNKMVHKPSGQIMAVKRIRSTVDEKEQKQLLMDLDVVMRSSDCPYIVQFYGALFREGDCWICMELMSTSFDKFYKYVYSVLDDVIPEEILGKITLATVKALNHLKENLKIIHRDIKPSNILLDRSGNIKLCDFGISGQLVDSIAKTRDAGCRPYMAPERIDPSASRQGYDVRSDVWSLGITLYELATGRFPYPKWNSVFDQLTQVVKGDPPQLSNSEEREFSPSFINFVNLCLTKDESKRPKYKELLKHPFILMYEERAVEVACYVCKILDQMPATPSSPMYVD

[2] = biological target: Serine/threonine-protein kinase MRCK beta (Homo sapiens) (UniProt Q9Y5S2); test: Inhibition of MRCKB at 1 uM
Sequence of Serine/threonine-protein kinase MRCK beta (Homo sapiens) (Q9Y5S2 whole entry): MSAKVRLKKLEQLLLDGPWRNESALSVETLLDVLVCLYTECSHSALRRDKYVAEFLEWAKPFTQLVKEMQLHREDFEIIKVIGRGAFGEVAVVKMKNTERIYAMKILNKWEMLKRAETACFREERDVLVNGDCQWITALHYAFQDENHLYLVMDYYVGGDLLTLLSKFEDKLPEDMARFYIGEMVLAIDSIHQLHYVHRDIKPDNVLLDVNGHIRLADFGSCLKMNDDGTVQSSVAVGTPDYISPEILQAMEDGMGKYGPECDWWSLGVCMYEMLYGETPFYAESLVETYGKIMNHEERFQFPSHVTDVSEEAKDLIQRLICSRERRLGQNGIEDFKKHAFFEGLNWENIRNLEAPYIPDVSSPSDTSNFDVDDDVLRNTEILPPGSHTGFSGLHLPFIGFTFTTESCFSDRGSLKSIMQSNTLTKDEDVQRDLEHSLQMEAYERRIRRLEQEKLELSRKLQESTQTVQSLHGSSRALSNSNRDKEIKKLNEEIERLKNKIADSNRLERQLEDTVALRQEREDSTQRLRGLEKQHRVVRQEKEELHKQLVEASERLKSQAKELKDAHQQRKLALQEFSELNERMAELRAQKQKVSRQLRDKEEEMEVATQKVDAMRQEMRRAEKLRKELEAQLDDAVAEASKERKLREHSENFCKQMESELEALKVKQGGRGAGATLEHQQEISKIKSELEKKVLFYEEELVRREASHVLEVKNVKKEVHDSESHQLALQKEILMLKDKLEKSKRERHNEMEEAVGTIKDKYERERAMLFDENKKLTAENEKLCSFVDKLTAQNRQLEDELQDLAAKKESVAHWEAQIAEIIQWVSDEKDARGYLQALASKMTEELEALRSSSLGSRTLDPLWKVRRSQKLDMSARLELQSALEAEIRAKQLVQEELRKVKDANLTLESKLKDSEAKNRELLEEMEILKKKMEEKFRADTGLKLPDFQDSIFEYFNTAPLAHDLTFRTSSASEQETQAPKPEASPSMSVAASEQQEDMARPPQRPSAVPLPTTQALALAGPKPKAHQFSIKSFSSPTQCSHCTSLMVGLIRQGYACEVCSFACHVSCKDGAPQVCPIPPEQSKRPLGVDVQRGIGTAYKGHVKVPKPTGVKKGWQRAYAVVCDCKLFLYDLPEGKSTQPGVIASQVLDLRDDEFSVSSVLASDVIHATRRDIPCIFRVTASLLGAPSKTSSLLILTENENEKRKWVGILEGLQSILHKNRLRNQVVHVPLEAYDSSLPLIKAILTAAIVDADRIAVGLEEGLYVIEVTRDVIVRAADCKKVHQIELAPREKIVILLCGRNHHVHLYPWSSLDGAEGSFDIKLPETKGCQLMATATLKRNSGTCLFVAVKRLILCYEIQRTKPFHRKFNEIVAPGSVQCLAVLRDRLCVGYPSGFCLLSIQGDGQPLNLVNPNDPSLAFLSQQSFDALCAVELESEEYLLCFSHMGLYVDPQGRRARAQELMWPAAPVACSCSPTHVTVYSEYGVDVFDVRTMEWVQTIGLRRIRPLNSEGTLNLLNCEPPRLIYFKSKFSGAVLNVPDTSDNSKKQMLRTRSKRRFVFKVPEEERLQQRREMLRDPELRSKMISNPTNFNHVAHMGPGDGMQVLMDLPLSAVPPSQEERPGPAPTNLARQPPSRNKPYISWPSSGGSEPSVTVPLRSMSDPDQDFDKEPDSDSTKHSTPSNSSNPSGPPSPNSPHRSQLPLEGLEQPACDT

[3] = biological target: T2, Serine/threonine-protein kinase RIO3 (Homo sapiens) (UniProt O14730); test: Inhibition of RIOK3 at 1 uM
T2 sequence (whole entry): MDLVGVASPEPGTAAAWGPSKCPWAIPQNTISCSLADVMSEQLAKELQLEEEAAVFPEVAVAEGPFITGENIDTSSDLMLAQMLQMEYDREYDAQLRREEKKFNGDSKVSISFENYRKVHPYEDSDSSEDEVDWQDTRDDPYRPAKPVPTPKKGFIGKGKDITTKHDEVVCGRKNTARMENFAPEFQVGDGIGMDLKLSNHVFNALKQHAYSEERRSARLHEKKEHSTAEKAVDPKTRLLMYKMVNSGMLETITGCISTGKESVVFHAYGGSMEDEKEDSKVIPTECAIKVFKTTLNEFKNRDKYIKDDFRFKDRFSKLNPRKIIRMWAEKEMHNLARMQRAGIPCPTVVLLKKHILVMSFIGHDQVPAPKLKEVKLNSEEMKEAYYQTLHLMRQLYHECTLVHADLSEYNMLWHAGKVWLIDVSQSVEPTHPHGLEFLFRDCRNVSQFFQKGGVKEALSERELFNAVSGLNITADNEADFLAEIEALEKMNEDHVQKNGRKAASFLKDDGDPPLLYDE

[4] = biological target: Ribosomal protein S6 kinase alpha-6 (Homo sapiens) (UniProt Q9UK32); test: Inhibition of RPS6KA6 C-terminal domain2 at 1 uM
Sequence of Ribosomal protein S6 kinase alpha-6 (Homo sapiens) (Q9UK32 whole entry, the tested form may be a part): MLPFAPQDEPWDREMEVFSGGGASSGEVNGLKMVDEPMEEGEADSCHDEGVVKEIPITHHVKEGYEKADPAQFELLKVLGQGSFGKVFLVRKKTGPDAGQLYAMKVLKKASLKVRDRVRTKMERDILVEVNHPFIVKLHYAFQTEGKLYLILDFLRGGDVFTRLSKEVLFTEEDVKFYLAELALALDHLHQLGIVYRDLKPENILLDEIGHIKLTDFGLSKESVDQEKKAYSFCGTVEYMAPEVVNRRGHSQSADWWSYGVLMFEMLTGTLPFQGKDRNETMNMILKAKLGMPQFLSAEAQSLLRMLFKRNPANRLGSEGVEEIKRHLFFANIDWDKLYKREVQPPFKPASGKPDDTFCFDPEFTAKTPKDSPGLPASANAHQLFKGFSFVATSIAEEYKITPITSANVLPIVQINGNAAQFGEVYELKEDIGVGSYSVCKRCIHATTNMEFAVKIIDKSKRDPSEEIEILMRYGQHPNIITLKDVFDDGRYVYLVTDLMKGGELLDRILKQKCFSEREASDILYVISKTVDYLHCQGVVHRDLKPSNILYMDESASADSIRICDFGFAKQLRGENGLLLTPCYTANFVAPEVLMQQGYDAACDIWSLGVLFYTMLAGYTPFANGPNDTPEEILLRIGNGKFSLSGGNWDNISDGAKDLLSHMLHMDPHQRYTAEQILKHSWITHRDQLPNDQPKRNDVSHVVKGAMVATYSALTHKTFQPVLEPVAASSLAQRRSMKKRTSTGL

[5] = biological target: Serine/threonine-protein kinase SIK2 (Homo sapiens) (UniProt Q9H0K1); test: Inhibition of SIK2 at 1 uM
Sequence of Serine/threonine-protein kinase SIK2 (Homo sapiens) (Q9H0K1 whole entry, looked up): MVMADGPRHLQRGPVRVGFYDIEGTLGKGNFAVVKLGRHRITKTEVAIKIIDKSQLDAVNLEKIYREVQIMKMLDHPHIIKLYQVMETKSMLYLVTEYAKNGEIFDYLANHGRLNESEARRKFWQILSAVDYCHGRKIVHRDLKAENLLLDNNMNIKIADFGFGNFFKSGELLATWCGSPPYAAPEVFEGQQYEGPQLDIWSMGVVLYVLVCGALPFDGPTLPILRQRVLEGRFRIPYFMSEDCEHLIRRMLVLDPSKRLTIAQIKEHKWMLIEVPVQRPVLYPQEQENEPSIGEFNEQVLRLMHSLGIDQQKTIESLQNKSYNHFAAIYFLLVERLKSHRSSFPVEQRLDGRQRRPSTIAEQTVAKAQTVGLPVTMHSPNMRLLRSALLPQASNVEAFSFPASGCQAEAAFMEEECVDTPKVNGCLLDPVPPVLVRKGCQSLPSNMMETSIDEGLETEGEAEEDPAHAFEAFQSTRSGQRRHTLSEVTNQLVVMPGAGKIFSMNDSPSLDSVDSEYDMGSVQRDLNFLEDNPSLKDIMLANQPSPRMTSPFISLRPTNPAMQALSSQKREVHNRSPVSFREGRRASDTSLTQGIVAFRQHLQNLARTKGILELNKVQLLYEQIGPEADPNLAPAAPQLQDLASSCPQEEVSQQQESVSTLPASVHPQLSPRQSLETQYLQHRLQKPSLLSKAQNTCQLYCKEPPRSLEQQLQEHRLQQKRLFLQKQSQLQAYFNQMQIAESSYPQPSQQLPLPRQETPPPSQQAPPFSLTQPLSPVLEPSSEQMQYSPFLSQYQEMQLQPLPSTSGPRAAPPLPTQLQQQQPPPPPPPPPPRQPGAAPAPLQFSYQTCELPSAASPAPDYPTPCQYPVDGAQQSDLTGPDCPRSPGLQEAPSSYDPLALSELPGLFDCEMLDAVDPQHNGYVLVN

[6] = tested on: Tyrosine-protein kinase ABL1 (Homo sapiens), P00519 [M351T]; test: Inhibition of ABL1 M351T mutant at 1 uM
In short: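 Ambit KINOMEscan screen at a single concentration across a 250–400 kinase panel, recorded as percent inhibition. Selectivity was expressed as S(90), the fraction of kinases inhibited >90%.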

[7] = biological target: T3, Myotonin-protein kinase (Homo sapiens) (UniProt Q09013); test: Inhibition of DMPK at 1 uM
T3 sequence (whole entry): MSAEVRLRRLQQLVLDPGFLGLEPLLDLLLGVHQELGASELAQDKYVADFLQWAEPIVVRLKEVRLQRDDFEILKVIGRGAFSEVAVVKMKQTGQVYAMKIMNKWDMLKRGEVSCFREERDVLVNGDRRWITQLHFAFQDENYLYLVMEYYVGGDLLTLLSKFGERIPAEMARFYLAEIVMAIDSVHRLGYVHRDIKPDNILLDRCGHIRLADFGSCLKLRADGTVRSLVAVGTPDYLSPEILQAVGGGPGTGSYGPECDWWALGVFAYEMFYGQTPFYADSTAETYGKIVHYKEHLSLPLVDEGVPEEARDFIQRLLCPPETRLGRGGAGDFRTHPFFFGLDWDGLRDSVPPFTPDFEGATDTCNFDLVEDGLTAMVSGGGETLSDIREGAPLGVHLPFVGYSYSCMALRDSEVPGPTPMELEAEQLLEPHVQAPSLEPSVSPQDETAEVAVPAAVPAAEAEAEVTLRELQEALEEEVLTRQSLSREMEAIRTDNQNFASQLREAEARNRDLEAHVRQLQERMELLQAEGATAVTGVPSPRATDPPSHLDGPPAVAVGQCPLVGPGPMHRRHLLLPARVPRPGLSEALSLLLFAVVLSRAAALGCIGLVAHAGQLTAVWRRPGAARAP
In short: (§1)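 Single-concentration screen using Ambit Bioscience KINOMEscan technology across a panel of 250–400 kinases. Per-kinase inhibition from this screen was summarized as S(90), the fraction of kinases inhibited by more than 90%.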

[8] = biological target: Epidermal growth factor receptor (Homo sapiens) (UniProt P04626+P00533+Q15303+P21860); test: Inhibition of EGFR L747-S752del, P753S mutant at 1 uM; format: protein assay; in short: as §1
[9] = biological target: Tyrosine-protein kinase HCK (Homo sapiens) (UniProt P08631); test: Inhibition of HCK at 1 uM
Sequence of Tyrosine-protein kinase HCK (Homo sapiens) (P08631 2-526 limits assumed): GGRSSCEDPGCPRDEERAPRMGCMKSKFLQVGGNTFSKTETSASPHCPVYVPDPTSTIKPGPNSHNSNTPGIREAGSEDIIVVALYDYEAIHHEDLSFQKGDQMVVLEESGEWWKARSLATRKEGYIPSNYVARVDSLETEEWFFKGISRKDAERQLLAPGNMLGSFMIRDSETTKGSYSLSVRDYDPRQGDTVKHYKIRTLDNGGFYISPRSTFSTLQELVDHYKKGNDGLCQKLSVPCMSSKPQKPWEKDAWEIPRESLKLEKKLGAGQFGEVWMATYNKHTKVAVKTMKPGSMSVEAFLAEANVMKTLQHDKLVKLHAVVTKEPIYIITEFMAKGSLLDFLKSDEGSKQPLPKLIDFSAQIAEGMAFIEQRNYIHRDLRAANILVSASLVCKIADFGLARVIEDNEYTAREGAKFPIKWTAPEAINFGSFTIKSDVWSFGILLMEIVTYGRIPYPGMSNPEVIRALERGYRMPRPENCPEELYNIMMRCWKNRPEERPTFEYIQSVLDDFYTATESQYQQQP
In short: (§2)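 Single-concentration screen on the Ambit KINOMEscan platform, run against a panel of 250–400 kinases. Per-kinase inhibition was also summarized as S(90), the fraction of kinases inhibited by more than 90%.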

[10] = biological target: Homeodomain-interacting protein kinase 1 (Homo sapiens) (UniProt Q86Z02); test: Inhibition of HIPK1 at 1 uM; in short: as §2
Sequence of Homeodomain-interacting protein kinase 1 (Homo sapiens) (Q86Z02 whole entry, looked up): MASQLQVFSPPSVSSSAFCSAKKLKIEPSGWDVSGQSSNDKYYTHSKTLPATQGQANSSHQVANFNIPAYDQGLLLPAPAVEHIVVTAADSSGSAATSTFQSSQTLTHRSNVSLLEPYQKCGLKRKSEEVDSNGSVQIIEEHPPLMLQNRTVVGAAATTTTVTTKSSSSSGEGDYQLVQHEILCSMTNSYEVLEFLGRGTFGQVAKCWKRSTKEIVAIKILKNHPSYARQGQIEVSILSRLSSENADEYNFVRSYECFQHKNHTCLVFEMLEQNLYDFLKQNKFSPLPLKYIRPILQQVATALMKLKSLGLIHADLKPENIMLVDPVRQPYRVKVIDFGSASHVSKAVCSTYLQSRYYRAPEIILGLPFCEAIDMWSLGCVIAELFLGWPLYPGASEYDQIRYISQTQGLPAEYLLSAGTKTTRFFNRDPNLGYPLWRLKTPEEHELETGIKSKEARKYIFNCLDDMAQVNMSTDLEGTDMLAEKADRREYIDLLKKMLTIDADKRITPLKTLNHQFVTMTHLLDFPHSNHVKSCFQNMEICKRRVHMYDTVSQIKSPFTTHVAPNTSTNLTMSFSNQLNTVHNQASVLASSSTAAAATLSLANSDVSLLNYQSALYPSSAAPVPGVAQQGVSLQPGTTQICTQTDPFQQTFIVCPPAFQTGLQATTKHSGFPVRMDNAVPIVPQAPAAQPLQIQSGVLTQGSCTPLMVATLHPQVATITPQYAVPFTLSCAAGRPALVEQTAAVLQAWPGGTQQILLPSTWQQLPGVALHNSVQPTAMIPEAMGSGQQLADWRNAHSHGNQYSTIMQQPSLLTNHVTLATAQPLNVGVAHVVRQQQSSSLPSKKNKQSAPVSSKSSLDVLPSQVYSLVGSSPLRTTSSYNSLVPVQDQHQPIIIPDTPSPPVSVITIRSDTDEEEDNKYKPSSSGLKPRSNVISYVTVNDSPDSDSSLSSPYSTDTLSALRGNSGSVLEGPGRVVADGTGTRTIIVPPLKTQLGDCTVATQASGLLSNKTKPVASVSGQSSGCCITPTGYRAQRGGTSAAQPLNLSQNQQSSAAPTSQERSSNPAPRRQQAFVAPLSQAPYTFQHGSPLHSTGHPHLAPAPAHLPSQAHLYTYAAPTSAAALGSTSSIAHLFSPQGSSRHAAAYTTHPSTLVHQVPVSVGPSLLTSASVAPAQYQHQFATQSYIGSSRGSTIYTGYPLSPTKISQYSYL

Compound	inhibition [1] [%]	inhibition [2] [%]	inhibition [3] [%]	inhibition [4] [%]	inhibition [5] [%]	inhibition [6] [%]	inhibition [7] [%]	inhibition [8] [%]	inhibition [9] [%]	inhibition [10] [%]
CC(=O)N1CCN(c2cc(-c3cnc4c(c3)N(Cc3cc(Cl)ccc3C(F)(F)F)CCN4)ccn2)CC1	< 50	< 50	< 50	< 50	< 50	< 50	< 50	< 50	< 50	< 50
O=C(c1ccc(-c2cnc3c(c2)N(Cc2cc(Cl)ccc2C(F)(F)F)CCN3)cc1)N1CCCCC1	–	< 50	< 50	< 50	–	< 50	< 50	< 50	< 50	< 50
CN1CCN(c2ccc(-c3cnc4c(c3)N(Cc3cc(Cl)ccc3C(F)(F)F)CCN4)cn2)CC1	< 50	< 50	< 50	< 50	< 50	< 50	< 50	< 50	< 50	< 50
COC1CCN(C(=O)c2ccc(-c3cnc4c(c3)N(Cc3cc(Cl)ccc3C(F)(F)F)CCN4)cc2)CC1	–	< 50	< 50	< 50	< 50	< 50	< 50	< 50	< 50	< 50
CN1CCN(c2ccc(-c3cnc4c(c3)N(Cc3c(F)ccc(F)c3Cl)CCN4)cn2)CC1	< 50	< 50	< 50	< 50	< 50	87	< 50	< 50	< 50	70
O=C(c1ccc(-c2cnc3c(c2)N(Cc2cc(Cl)ccc2C(F)(F)F)CCN3)cc1)N1CCC(N2CCCC2)CC1	–	< 50	< 50	< 50	< 50	< 50	< 50	< 50	< 50	< 50

The next lines start with the values.

inhibition [1] [%]	inhibition [2] [%]	inhibition [3] [%]	inhibition [4] [%]	inhibition [5] [%]	inhibition [6] [%]	inhibition [7] [%]	inhibition [8] [%]	inhibition [9] [%]	inhibition [10] [%]	Compound
–	< 50	< 50	< 50	–	< 50	< 50	< 50	< 50	< 50	O=C(O)c1ccc(-c2cnc3c(c2)N(Cc2cc(Cl)ccc2C(F)(F)F)CCN3)cc1
< 50	< 50	< 50	< 50	< 50	71.9	< 50	< 50	< 50	72.2	CN1CCN(c2ccc(-c3cnc4c(c3)N(Cc3cc(F)ccc3F)CCN4)cn2)CC1
< 50	< 50	< 50	< 50	< 50	68	< 50	< 50	< 50	< 50	CN1CCN(c2ccc(-c3cnc4c(c3)N(Cc3cc(Cl)ccc3Cl)CCN4)cn2)CC1
< 50	< 50	< 50	< 50	75	< 50	< 50	< 50	< 50	< 50	FC(F)(F)c1ccc(Cl)cc1CN1CCNc2ncc(-c3ccnc(N4CCNCC4)c3)cc21
